# Compound activity: PubChem, several laboratories
# Most compounds without a hit are left out; they make up all but 6.8% or so of the library.
# HSF1 inh = HSF1 inhibition; NIH3T3-HGL HSE-luciferase, MG132-induced, luminescence 8 h; hits give low values; activity change, negative = inhibition, % at 7.5 µM (by protocol); actives 0.77% (n = 300,000); AID 2098;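 active = more than half of replicate wells show activity change below -50%, luminescence cut by over half; inconclusive = some wells, but at most half, below -50%; inactive = no replicate well below -50%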;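 note: luciferase reports HSF-1 transcriptional activity via heat shock element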
# HSF1 activator = increases HSF-1 driven luciferase reporter signal; NIH3T3-HGL HSF-1 luciferase reporter, MG132, 8 h; 100% = twice DMSO control signal; activation, % at 9 µM; actives 1.7% (n = 300,000); AID 504408;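 active = mean replicate activation of at least 50% with a set share of replicates each reaching 50%; inconclusive = only one of those two conditions met; inactive = mean below 50% and too few replicates reaching it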
# HCV core dimer = blocks dimerization of HCV core protein | inhibition, % at 5 µM | actives 0.33% (n = 300,000) | AID 1899 | TR-FRET GST/Flag-core106 dimerization, 1536-well;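 active = inhibition above the mean of all tested compounds plus 3 SD, set per screening campaign, cut at about 45% in these data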
#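 Test system: GST/Flag-tagged HCV core106 proteins; Medium: KF-containing HEPES buffer, pH 7.45, DTT, CHAPS, BSA; Times: compound-protein-antibody incubation 4 h at 22.5 °C; Detection: TR-FRET 671 and 617 nm emission; Benchmarks: wells lacking GST-core106 and wells with excess unlabelled core106.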
# PHOSPHO1 block = PHOSPHO1 (human) inhibition. Q8TCT1. recombinant PHOSPHO1, absorbance phosphatase assay. inhibition, % at 13.3 µM. actives 1.1% (n = 290,000). AID 1565; in the data active = inhibition above about 60%
# Target sequence (Q8TCT1 whole entry, looked up): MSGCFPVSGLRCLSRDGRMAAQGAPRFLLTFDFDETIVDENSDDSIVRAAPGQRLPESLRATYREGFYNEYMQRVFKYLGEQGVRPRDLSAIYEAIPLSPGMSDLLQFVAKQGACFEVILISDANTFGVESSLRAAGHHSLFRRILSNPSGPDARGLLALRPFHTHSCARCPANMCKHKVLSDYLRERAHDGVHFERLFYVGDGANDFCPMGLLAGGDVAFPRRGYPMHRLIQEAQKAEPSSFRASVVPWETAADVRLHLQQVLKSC
# ALR inh = inhibitors of human sulfhydryl oxidase ALR; P55789; purified ALR, DTT oxidation, H2O2 HRP-luminol luminescence; inhibition, % (no concentration beside the values); actives 3.8% (n = 290,000); AID 485317;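 active = mean replicate inhibition above about 79%, with every replicate also reaching it, limit read from the data; inconclusive = only one of the two criteria met; inactive = mean below limit and not every replicate reaching it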
# Target sequence (P55789 whole entry, looked up): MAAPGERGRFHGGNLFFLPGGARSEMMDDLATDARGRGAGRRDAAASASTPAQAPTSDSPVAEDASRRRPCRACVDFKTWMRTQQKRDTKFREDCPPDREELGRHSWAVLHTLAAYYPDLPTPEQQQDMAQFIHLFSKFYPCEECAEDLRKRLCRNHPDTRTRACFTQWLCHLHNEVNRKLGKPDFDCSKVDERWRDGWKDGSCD
# AI-2 QS mod = Vibrio harveyi AI-2 quorum sensing modulation; Vibrio harveyi JMH597 AI-2 luminescence/OD600 ratio, 9 h; hits give low values; strain lacks LuxN and CqsS sensors; 0 = neutral-control median; actives 0.4% (n = 300,000); activity change, % at 7.5 µM; AID 2094; in the data active = activity change below about -75%, passing the limit was not always enough; inconclusive = no clear call, values can overlap the other calls;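 note: luminescence divided by OD600 gain over 9 h not by final OD600 alone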
# Numbers stand for hits; i = inactive; ? = inconclusive; nt = no result given.
SMILES,HSF1 inh,HSF1 activator,HCV core dimer,PHOSPHO1 block,ALR inh,AI-2 QS mod
CCNc1nc2cccnc2s1,i,i,i,i,i,i
COc1cccc(CNC(=O)CSCC(=O)Nc2ccc(C)cc2)c1,i,i,i,nt,99.1,i
Cc1ccc(CCCOC(=O)C[N+]2(C)CCOCC2)cc1,i,i,i,89,i,i
COc1ccc(/C=C/C(=O)NC(=S)NNC(=O)Cc2cccs2)cc1OC,i,i,i,98,i,i
c1ccc2c(CCNc3ncnc4nc[nH]c34)c[nH]c2c1,i,i,i,i,98,i
Cc1[nH]c2ccccc2c1SCc1ccccc1,i,i,i,i,99,i
O=[N+]([O-])c1cc(Cl)c(O)c2ncccc12,i,i,nt,i,nt,-88.1
CC(NC(=O)CCNC(=O)N1CCn2c1nc1ccccc12)c1ccccc1 (configuration not stated),i,i,i,i,97,i
O=C(CCOc1ccc(F)cc1)Nc1nccs1,i,i,i,i,i,i
O=C(NC(=S)N1CCc2ccccc21)c1ccccc1Br,i,57,i,i,i,i
CC(C)(C)OC(=O)N1CCCN(C(=O)Nc2ccc(C(F)(F)F)cc2)CC1,i,i,i,i,i,i
NC(=O)COc1ccc2cc(-c3ccccc3)c(=O)oc2c1,i,i,i,i,i,i
O=c1[nH]c(SCc2cccc(F)c2)nc2c1CCCC2,i,62.6,i,i,nt,i
COCC(=O)Nc1ccccc1-c1ccccc1,i,i,i,i,i,i
CCOC(=O)N1CCN(c2ncnc3c2[nH]c2ccc(OC)cc23)CC1,i,i,i,i,i,i
O=C1/C(=C/C=C/c2ccco2)SC(=S)N1c1ccc(O)cc1,i,i,74,i,i,i
Cc1occc1C(=O)N/N=C/C(Br)=C\c1ccccc1,i,363,i,i,nt,i
c1csc(-c2nnsc2-c2nc3ccccc3[nH]2)c1,i,i,i,96,i,i
Cc1ccc(C(=O)NC(=S)NNC(=O)CC#N)cc1,i,i,i,i,99,i
COc1ccccc1C(=O)N=Nc1c(O)[nH]c2ccc([N+](=O)[O-])cc12,nt,nt,nt,i,nt,nt
CC(=O)Nc1ccc(S(=O)(=O)NCCC(=O)OCc2csc(CC(=O)Nc3ccccc3C)n2)cc1,i,i,i,nt,i,i
CCCN1Cc2cccc(C(=O)N3CCN(c4ccccc4)CC3)c2C1=O,i,i,i,i,i,i
COc1cc2c(cc1OC)C(Nn1cnnc1)=NC1(CCCC1)C2,i,i,i,i,nt,i
CC(=C/C(=O)O)/C=C/c1ccc([N+](=O)[O-])cc1,nt,nt,i,i,i,nt
COc1ccc(C(C2C(=O)CC(C)(C)CC2=O)C2C(=O)CC(C)(C)CC2=O)cc1CO,i,i,nt,i,96,i
SMILES,HSF1 inh,HSF1 activator,HCV core dimer,PHOSPHO1 block,ALR inh,AI-2 QS mod
CCOC(=O)c1[nH]c2ccc(C)cc2c1N,i,i,i,i,i,i
O=c1oc2ccc(Cl)cc2nc1/C=C(\O)c1cccs1,i,52,i,i,i,i
CC1=C(C)CC(C(=O)Nc2nccs2)C(C(=O)O)C1 (configuration not stated),i,i,i,nt,i,i
COc1ccccc1/C=c1\sc2nc(-c3ccco3)nn2c1=O,i,i,57,i,i,i
Cn1cccc1Cc1nnc(SCC(=O)N2CCCCCC2)n1-c1ccc(F)cc1,i,i,i,i,nt,i
COc1cccc(CN(C)C(=O)c2cc(COc3ccc4ncccc4c3)on2)c1,i,i,i,61,nt,i
COCCNC(=O)c1c(N)sc2c1CCCC2,i,i,i,i,i,i
CCOc1ccc(OCC)c(NC(=O)CCNS(=O)(=O)c2cc(Br)cnc2N)c1,i,i,i,i,i,i
Cc1cc(C)nc(SCC(=O)c2cc3ccccc3oc2=O)n1,i,i,i,i,93,i
O=C(COc1ccccc1)N/N=C/c1sc(=O)n(Cc2cccc(C(=O)O)c2)c1Cl,i,i,i,i,96,i
COc1cc(/C=C(/C#N)C(=O)c2c(C)[nH]c3ccccc23)ccc1OCC#N,i,68.4,i,i,i,i
Cc1ccc(Nc2nc(NCCCN3CCOCC3)nc(N)c2[N+](=O)[O-])cc1,i,69,i,i,i,i
Cc1cc([N+](=O)[O-])ccc1NCc1ccccc1[N+](=O)[O-],i,i,i,i,i,i
O=C(CSc1ccc(Cl)cc1)Nc1cccc(NC(=O)c2ccco2)c1,i,i,i,i,i,i
O=C(/C=C/c1cccs1)NC(=S)NNC(=O)Cc1cccs1,i,i,i,i,i,i
O=[N+]([O-])c1cc(Cl)c2cccnc2c1O,i,i,i,i,i,?
CC(C)(C)c1ccc(/C=N/NC(=S)NC2CCCCC2)cc1,i,56,i,i,nt,i
CC(Nc1ncnc2sccc12)c1ccccc1 (configuration not stated),-81,i,i,i,i,i
CCC(=O)NC(=S)Nc1c(C)cc(Br)cc1C,i,i,i,i,i,i
O=C1OC(c2ccc(Cl)cc2)/C(=C(/O)c2ccccc2)C1=O (configuration not stated),i,i,i,i,97,i
Cc1ccc(C(=O)N/C(=C\c2cccs2)C(=O)NCCc2c[nH]c3ccccc23)cc1,i,i,i,i,i,i
O=C(CSc1ncnc2ccccc12)NCC(=O)c1ccccc1,i,i,i,i,97,nt
CN(C)C(=O)c1ccc(-n2cccn2)nc1,i,i,i,i,i,i
CC1Cc2cc(/C(O)=C3/C(=O)C(=O)N(CC4CCCO4)C3c3ccco3)ccc2O1 (configuration not stated),-56,i,i,i,i,i
Cc1cc(C)cc(C(=O)NC(=S)Nc2ccc3c(c2)OCCO3)c1,i,122,i,i,i,i
SMILES,HSF1 inh,HSF1 activator,HCV core dimer,PHOSPHO1 block,ALR inh,AI-2 QS mod
Cc1ccc(NC(=O)CN(C)C2CCCCC2)cc1Cl,-82,i,nt,i,i,i
CCN(CC(=O)Nc1c(F)cccc1F)C(=O)c1ccc2ncsc2c1,i,i,i,nt,i,i
Cc1cc(N2CCN(c3ccc(F)cc3)CC2)nc2cc(O)ccc12,-54.8,i,i,i,i,i
CC(=O)Oc1ccc(-c2cc3ccccc3oc2=O)cc1,i,i,i,nt,i,i
Cc1nnc(SCC(=O)c2ccc(Cl)cc2)s1,i,i,i,i,i,i
CC1N(C)c2cc(NC(=O)c3ccco3)c(P(=O)(Nc3ccc([N+](=O)[O-])cc3)N3CCOCC3)cc2C1(C)C (configuration not stated),i,i,i,i,i,i
CC(C)OCCCn1c(=S)[nH]c2ccc(N3CCOCC3)cc2c1=O,i,i,i,i,i,i
Cc1ccc2nc(-c3ccc(SCC(=O)N4CCc5ccccc54)nc3)[nH]c2c1,i,102,i,i,i,i
